Laboratory results: ChEMBL document CHEMBL1926550, “Synthesis and antibacterial activity of naphthyridone derivatives containing mono/difluoro-methyloxime pyrrolidine scaffolds” (2012)
Converted amounts (≈) assume the structure as drawn.

How the values were obtained:
Format in all cases: functional
Escherichia coli [1] = assay: Antibacterial activity against Escherichia coli 10-1 after 18 hrs by two fold serial dilution method; settings: 10-1, 18 h
How it was run: (§1)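 Agar two-fold serial dilution in melted Mueller-Hinton agar, final concentrations 128 down to 0.008 μg/mL. Plates inoculated with 10⁴ cfu and incubated at 35 °C for 18 h. MIC taken as the lowest concentration giving no visible growth on the plate.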

Escherichia coli [2] = assay: Antibacterial activity against Escherichia coli 10-2 after 18 hrs by two fold serial dilution method; settings: 10-2, 18 h; how it was run: as §1
Escherichia coli [3] = assay: Antibacterial activity against Escherichia coli 10-3 after 18 hrs by two fold serial dilution method; settings: 10-3, 18 h; how it was run: as §1
Klebsiella pneumoniae [4] = assay: Antibacterial activity against Klebsiella pneumoniae 09-2 after 18 hrs by two fold serial dilution method; settings: 09-2, 18 h; how it was run: as §1
Klebsiella pneumoniae [5] = assay: Antibacterial activity against Klebsiella pneumoniae 10-1 after 18 hrs by two fold serial dilution method; settings: 10-1, 18 h; how it was run: as §1
Klebsiella pneumoniae [6] = assay: Antibacterial activity against Klebsiella pneumoniae 10-3 after 18 hrs by two fold serial dilution method; settings: 10-3, 18 h; how it was run: as §1
Pseudomonas aeruginosa [7] = assay: Antibacterial activity against Pseudomonas aeruginosa ATCC 27853 after 18 hrs by two fold serial dilution method; settings: ATCC 27853, 18 h; how it was run: as §1
Pseudomonas aeruginosa [8] = assay: Antibacterial activity against Pseudomonas aeruginosa 10-1 after 18 hrs by two fold serial dilution method; settings: 10-1, 18 h; how it was run: as §1
Pseudomonas aeruginosa [9] = assay: Antibacterial activity against Pseudomonas aeruginosa 10-2 after 18 hrs by two fold serial dilution method; settings: 10-2, 18 h; how it was run: as §1
Pseudomonas aeruginosa [10] = assay: Antibacterial activity against Pseudomonas aeruginosa 10-3 after 18 hrs by two fold serial dilution method; settings: 10-3, 18 h; how it was run: as §1
Staphylococcus aureus [11] = assay: Ratio of ciprofloxacin MIC to compound MIC for methicillin-resistant Staphylococcus aureus 10-2
Staphylococcus aureus [12] = assay: Ratio of gemifloxacin MIC to compound MIC for methicillin-resistant Staphylococcus aureus 10-2
Staphylococcus aureus [13] = assay: Ratio of moxifloxacin MIC to compound MIC for methicillin-resistant Staphylococcus aureus 10-2
Enterococcus faecalis [14] = assay: Ratio of ciprofloxacin MIC to compound MIC for Enterococcus faecalis 09-2
Enterococcus faecalis [15] = assay: Ratio of gemifloxacin MIC to compound MIC for Enterococcus faecalis 09-2
Enterococcus faecalis [16] = assay: Ratio of moxifloxacin MIC to compound MIC for Enterococcus faecalis 09-2
Enterococcus faecium [17] = assay: Antibacterial activity against Enterococcus faecium 09-1 after 18 hrs by two fold serial dilution method; settings: 09-1, 18 h; how it was run: as §1
Staphylococcus aureus [18] = assay: Antibacterial activity against Staphylococcus aureus ATCC 25923 after 18 hrs by two fold serial dilution method; settings: ATCC 25923, 18 h; how it was run: as §1
Staphylococcus aureus [19] = assay: Antibacterial activity against methicillin-resistant Staphylococcus aureus 10-1 after 18 hrs by two fold serial dilution method; settings: 10-1, 18 h
How it was run: (§2)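 Agar two-fold serial dilution in melted Mueller-Hinton agar, 128 to 0.008 μg/mL. Plates inoculated with 10⁴ cfu, incubated 35 °C for 18 h. MIC taken as lowest concentration giving no visible growth on the plate.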

Staphylococcus aureus [20] = assay: Antibacterial activity against methicillin-resistant Staphylococcus aureus 10-2 after 18 hrs by two fold serial dilution method; settings: 10-2, 18 h; how it was run: as §2
Staphylococcus aureus [21] = assay: Antibacterial activity against methicillin-resistant Staphylococcus aureus 10-3 after 18 hrs by two fold serial dilution method; settings: 10-3, 18 h; how it was run: as §2
Staphylococcus aureus [22] = assay: Antibacterial activity against methicillin-resistant Staphylococcus aureus 10-4 after 18 hrs by two fold serial dilution method; settings: 10-4, 18 h; how it was run: as §2
Staphylococcus aureus [23] = assay: Antibacterial activity against methicillin-sensitive Staphylococcus aureus 10-1 after 18 hrs by two fold serial dilution method; settings: 10-1, 18 h; how it was run: as §1
Staphylococcus aureus [24] = assay: Antibacterial activity against methicillin-sensitive Staphylococcus aureus 10-2 after 18 hrs by two fold serial dilution method; settings: 10-2, 18 h; how it was run: as §1
Staphylococcus aureus [25] = assay: Antibacterial activity against methicillin-sensitive Staphylococcus aureus 10-3 after 18 hrs by two fold serial dilution method; settings: 10-3, 18 h; how it was run: as §1
Staphylococcus aureus [26] = assay: Antibacterial activity against methicillin-sensitive Staphylococcus aureus 10-4 after 18 hrs by two fold serial dilution method; settings: 10-4, 18 h; how it was run: as §1
Staphylococcus aureus [27] = assay: Antibacterial activity against methicillin-sensitive Staphylococcus aureus 10-5 after 18 hrs by two fold serial dilution method; settings: 10-5, 18 h; how it was run: as §1
Staphylococcus aureus [28] = assay: Antibacterial activity against methicillin-sensitive Staphylococcus aureus 10-6 after 18 hrs by two fold serial dilution method; settings: 10-6, 18 h; how it was run: as §1
[29] = tested on: Staphylococcus epidermidis; assay: Antibacterial activity against methicillin-resistant Staphylococcus epidermidis 10-1 after 18 hrs by two fold serial dilution method; settings: 10-1, 18 h; how it was run: as §2
[30] = tested on: Staphylococcus epidermidis; assay: Antibacterial activity against methicillin-resistant Staphylococcus epidermidis 10-2 after 18 hrs by two fold serial dilution method; settings: 10-2, 18 h; how it was run: as §2
[31] = tested on: Staphylococcus epidermidis; assay: Antibacterial activity against methicillin-sensitive Staphylococcus epidermidis 10-1 after 18 hrs by two fold serial dilution method; settings: 10-1, 18 h; how it was run: as §1
[32] = tested on: Staphylococcus epidermidis; assay: Antibacterial activity against methicillin-sensitive Staphylococcus epidermidis 10-2 after 18 hrs by two fold serial dilution method; settings: 10-2, 18 h; how it was run: as §1
Streptococcus pneumoniae = assay: Antibacterial activity against Streptococcus pneumoniae 10-1 after 18 hrs by two fold serial dilution method; settings: 10-1, 18 h; how it was run: as §1
Enterococcus faecium [33] = assay: Antibacterial activity against Enterococcus faecium 09-2 after 18 hrs by two fold serial dilution method; settings: 09-2, 18 h; how it was run: as §1
Enterococcus faecium [34] = assay: Antibacterial activity against Enterococcus faecium 09-3 after 18 hrs by two fold serial dilution method; settings: 09-3, 18 h; how it was run: as §1
Enterococcus faecium [35] = assay: Antibacterial activity against Enterococcus faecium 09-4 after 18 hrs by two fold serial dilution method; settings: 09-4, 18 h; how it was run: as §1
Enterococcus faecium [36] = assay: Antibacterial activity against Enterococcus faecium 09-5 after 18 hrs by two fold serial dilution method; settings: 09-5, 18 h; how it was run: as §1
Enterococcus faecium [37] = assay: Antibacterial activity against Enterococcus faecium 09-6 after 18 hrs by two fold serial dilution method; settings: 09-6, 18 h; how it was run: as §1
Enterococcus faecalis [38] = assay: Antibacterial activity against Enterococcus faecalis 09-1 after 18 hrs by two fold serial dilution method; settings: 09-1, 18 h; how it was run: as §1
Enterococcus faecalis [39] = assay: Antibacterial activity against Enterococcus faecalis 09-2 after 18 hrs by two fold serial dilution method; settings: 09-2, 18 h; how it was run: as §1
Escherichia coli [40] = assay: Antibacterial activity against Escherichia coli ATCC 25922 after 18 hrs by two fold serial dilution method; settings: ATCC 25922, 18 h; how it was run: as §1
Escherichia coli [41] = assay: Antibacterial activity against Escherichia coli 09-1 after 18 hrs by two fold serial dilution method; settings: 09-1, 18 h; how it was run: as §1
Escherichia coli [42] = assay: Antibacterial activity against Escherichia coli 09-2 after 18 hrs by two fold serial dilution method; settings: 09-2, 18 h; how it was run: as §1
Escherichia coli [43] = assay: Antibacterial activity against Escherichia coli 09-3 after 18 hrs by two fold serial dilution method; settings: 09-3, 18 h; how it was run: as §1

CC1(CN)CN(c2nc3c(cc2F)c(=O)c(C(=O)O)cn3C2CC2)C/C1=N\OCF (racemic)
MIC (Escherichia coli [1]): 64 µg/mL (≈ 152 µM) | MIC (Escherichia coli [2]): 0.125 µg/mL (≈ 0.297 µM) | MIC (Escherichia coli [3]): 32 µg/mL (≈ 75.9 µM) | MIC (Klebsiella pneumoniae [4]): 128 µg/mL (≈ 304 µM) | MIC (Klebsiella pneumoniae [5]): 0.015 µg/mL (≈ 0.0356 µM) | MIC (Klebsiella pneumoniae [6]): 0.125 µg/mL (≈ 0.297 µM) | MIC (Pseudomonas aeruginosa [7]): 0.125 µg/mL (≈ 0.297 µM) | MIC (Pseudomonas aeruginosa [8]): 0.008 µg/mL (≈ 0.019 µM) | MIC (Pseudomonas aeruginosa [9]): 16 µg/mL (≈ 38 µM) | MIC (Pseudomonas aeruginosa [10]): 4 µg/mL (≈ 9.49 µM) | Ratio (Staphylococcus aureus [11]): 64 | Ratio (Staphylococcus aureus [12]): 2 | Ratio (Staphylococcus aureus [13]): 32 | Ratio (Enterococcus faecalis [14]): 64 | Ratio (Enterococcus faecalis [15]): 4 | Ratio (Enterococcus faecalis [16]): 16 | MIC (Enterococcus faecium [17]): 16 µg/mL (≈ 38 µM) | MIC (Staphylococcus aureus [18]): 0.008 µg/mL (≈ 0.019 µM) | MIC (Staphylococcus aureus [19]): 4 µg/mL (≈ 9.49 µM) | MIC (Staphylococcus aureus [20]): 0.25 µg/mL (≈ 0.593 µM) | MIC (Staphylococcus aureus [21]): 4 µg/mL (≈ 9.49 µM) | MIC (Staphylococcus aureus [22]): 4 µg/mL (≈ 9.49 µM) | MIC (Staphylococcus aureus [23]): 0.06 µg/mL (≈ 0.142 µM) | MIC (Staphylococcus aureus [24]): 1 µg/mL (≈ 2.37 µM) | MIC (Staphylococcus aureus [25]): 0.25 µg/mL (≈ 0.593 µM) | MIC (Staphylococcus aureus [26]): 0.06 µg/mL (≈ 0.142 µM) | MIC (Staphylococcus aureus [27]): 0.03 µg/mL (≈ 0.0712 µM) | MIC (Staphylococcus aureus [28]): 0.125 µg/mL (≈ 0.297 µM) | MIC [29]: 1 µg/mL (≈ 2.37 µM) | MIC [30]: 0.5 µg/mL (≈ 1.19 µM) | MIC [31]: 8 µg/mL (≈ 19 µM) | MIC [32]: 64 µg/mL (≈ 152 µM) | MIC (Streptococcus pneumoniae): 0.5 µg/mL (≈ 1.19 µM) | MIC (Enterococcus faecium [33]): 16 µg/mL (≈ 38 µM) | MIC (Enterococcus faecium [34]): 8 µg/mL (≈ 19 µM) | MIC (Enterococcus faecium [35]): 0.06 µg/mL (≈ 0.142 µM) | MIC (Enterococcus faecium [36]): 16 µg/mL (≈ 38 µM) | MIC (Enterococcus faecium [37]): 0.06 µg/mL (≈ 0.142 µM) | MIC (Enterococcus faecalis [38]): 4 µg/mL (≈ 9.49 µM) | MIC (Enterococcus faecalis [39]): 1 µg/mL (≈ 2.37 µM) | MIC (Escherichia coli [40]): 0.008 µg/mL (≈ 0.019 µM) | MIC (Escherichia coli [41]): 64 µg/mL (≈ 152 µM) | MIC (Escherichia coli [42]): > 128 µg/mL | MIC (Escherichia coli [43]): 32 µg/mL (≈ 75.9 µM)
